These results are taken from ChEMBL document CHEMBL4825663 (J Med Chem, 2021).

Series [1] can be described thus: Half life in Sprague-Dawley rat at 3 mg/kg, iv measured upto 48 hrs by LC-MS/MS analysis. As to conditions: in vivo; call rule not given here. It counts as ADME, organism-based. The essentials:
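Plasma pharmacokinetics in male Sprague-Dawley rats and male Beagle dogs (n = 3 per species), each given a single dose by IV at 3 mg/kg and by PO at 10 mg/kg. Cmax, Tmax, T1/2 and AUClast were derived for each route. F (%) was calculated from the PO and IV AUClast.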

Series [2] addresses T1, Cytochrome P450 1A2 (Homo sapiens, UniProt P05177).
T1 sequence (P05177 whole entry): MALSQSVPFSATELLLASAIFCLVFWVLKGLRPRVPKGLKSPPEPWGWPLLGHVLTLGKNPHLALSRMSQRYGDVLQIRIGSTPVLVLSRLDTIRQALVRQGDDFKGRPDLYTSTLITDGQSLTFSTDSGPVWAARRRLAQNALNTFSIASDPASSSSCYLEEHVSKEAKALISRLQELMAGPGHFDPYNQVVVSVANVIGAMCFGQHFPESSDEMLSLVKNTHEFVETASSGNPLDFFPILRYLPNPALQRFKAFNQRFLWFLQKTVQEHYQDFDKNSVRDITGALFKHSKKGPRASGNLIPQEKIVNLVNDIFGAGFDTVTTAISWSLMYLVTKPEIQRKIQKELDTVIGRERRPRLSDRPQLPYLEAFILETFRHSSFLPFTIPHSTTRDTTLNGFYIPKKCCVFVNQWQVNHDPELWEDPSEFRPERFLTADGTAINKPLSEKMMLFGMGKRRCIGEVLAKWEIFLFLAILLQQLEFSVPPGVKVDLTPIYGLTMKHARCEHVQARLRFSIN
Put plainly: Drug metabolism assessed as human CYP1A2-mediated metabolism. The format is ADME. As to conditions: recombinant enzyme.

Series [3] concerns the target Cytochrome P450 3A4 (Homo sapiens, UniProt P08684). The experiment in a line: Drug metabolism assessed as human CYP3A4-mediated metabolism. It counts as ADME. As to conditions: recombinant enzyme.
Series [4] is described as follows: Toxicity in Sprague-Dawley rat at 2000 mg/kg, po administered as single dose and measured upto 13 weeks. The format is organism-based. The settings on record: in vivo, 2184 h.
Series [5] deals with T2, Cytochrome P450 2B6 (Homo sapiens, UniProt P20813).
T2 sequence (P20813 whole entry): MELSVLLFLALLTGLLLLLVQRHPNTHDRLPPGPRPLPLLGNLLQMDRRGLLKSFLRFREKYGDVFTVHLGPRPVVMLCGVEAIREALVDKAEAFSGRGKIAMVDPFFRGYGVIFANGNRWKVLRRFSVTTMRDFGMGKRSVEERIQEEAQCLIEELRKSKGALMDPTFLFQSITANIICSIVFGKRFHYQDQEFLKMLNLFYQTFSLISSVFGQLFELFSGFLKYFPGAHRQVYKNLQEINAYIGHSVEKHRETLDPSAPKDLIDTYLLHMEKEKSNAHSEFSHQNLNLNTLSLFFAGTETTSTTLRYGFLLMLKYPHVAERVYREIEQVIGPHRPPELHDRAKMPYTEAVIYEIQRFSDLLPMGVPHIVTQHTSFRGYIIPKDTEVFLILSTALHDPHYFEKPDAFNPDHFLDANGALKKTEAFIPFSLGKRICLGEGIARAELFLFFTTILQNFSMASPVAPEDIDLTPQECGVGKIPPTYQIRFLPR
The experiment in a line: Drug metabolism assessed as human CYP2B6-mediated metabolism. The format is ADME. The settings on record: recombinant enzyme.

Series [6] is described as follows: AUClast in Beagle dog at 3 mg/kg, iv measured upto 48 hrs by LC-MS/MS analysis. It counts as ADME, organism-based, Canis lupus familiaris. On the set-up: route intravenous, dose 3 mg/kg, time <=48. The settings on record: in vivo. The essentials: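 Single dose in male Sprague-Dawley rats and male Beagle dogs (n = 3 per species), given 3 mg/kg IV or 10 mg/kg PO. Plasma was sampled to derive Cmax, Tmax, T1/2 and AUClast by each route. Oral bioavailability (F) was calculated from the PO and IV AUClast.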

The nature of series [7]: Toxicity in athymic nude mouse xenografted with human NCI-H460 cells assessed as reduction in body weight at 30 to 50 mg/kg, po administered every other day for 4 doses in presence of 12 to 20 mg/kg encequidar and monitored for 48 days. It counts as organism-based. The settings on record: in vivo, 1152 h, dose 30-50 mg/kg, time 48 day.
Series [8] can be described thus: Cmax in Sprague-Dawley rat at 20 mg/kg, po measured upto 24 hrs by LC-MS/MS analysis. It counts as ADME, organism-based. On the set-up: route oral, dose 20 mg/kg, time <=24. As to conditions: in vivo.
For series [9], the system named is NCI-H460. Put plainly: Antitumor activity against human NCI-H460 cells xenografted in athymic nude mouse assessed as median tumor growth delay at 24 mg/kg, iv administered every other day for 4 doses and monitored for 48 days. It counts as functional. The settings on record: time 48 day. The essentials:
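Female athymic NCr-nu mice carried subcutaneous NCI-H460 xenografts. […] Tumor weights and body weights were followed for 48 days after implantation. Read-out was median tumor growth delay.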

The nature of series [10]: Cmax in Sprague-Dawley rat at 20 mg/kg, po measured upto 24 hrs in presence of 10 mg/kg encequidar by LC-MS/MS analysis. The format is ADME, organism-based. On the set-up: route oral, dose 20 mg/kg, time <=24. As to conditions: in vivo.
Series [11] is described as follows: Drug distribution in Sprague-Dawley rat intestine at 20 mg/kg, po measured upto 168 hrs in presence of 10 mg/kg encequidar by LC-MS/MS analysis. The format is ADME, organism-based. The settings on record: in vivo.
In series [12] the test system is NCI-H460. The experiment in a line: Antitumor activity against human NCI-H460 cells xenografted in athymic nude mouse assessed as median tumor growth delay at 50 mg/kg, po administered every other day for 4 doses in presence of 20 mg/kg encequidar and monitored for 48 days. It counts as functional. As to conditions: time 48 day. The essentials: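 Female athymic NCr-nu mice bearing subcutaneous NCI-H460 human lung tumor xenografts. Paclitaxel (30, 40 or 50 mg/kg) and the P-gp inhibitor (12, 16 or 20 mg/kg; ratio 2.5:1) given together as one oral gavage solution every other day for four doses. IV paclitaxel (18 and 24 mg/kg) on the same schedule for comparison. Tumor weights and body weights followed for 48 days after implantation. Read-out: median tumor growth delay.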

The nature of series [13]: Toxicity in athymic nude mouse xenografted with human NCI-H460 cells assessed as reduction in body weight at 18 to 24 mg/kg, iv administered every other day for 4 doses monitored for 48 days. The format is organism-based. The settings on record: in vivo, 1152 h, dose 18-24 mg/kg, time 48 day. The essentials:
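Female athymic NCr-nu mice carried subcutaneous NCI-H460 human lung tumor xenografts. Paclitaxel was given IV at 18 or 24 mg/kg every other day for four doses. Animals were followed for 48 days after tumor implantation, with individual body weights and mortality recorded alongside tumor weights.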

A short description of series [14]: Toxicity in athymic nude mouse xenografted with human MDA-MB-231 cells assessed as reduction in body weight at 40 mg/kg, po administered every other day for 4 doses in presence of 16 mg/kg encequidar and monitored for 70 to 82 days. The format is organism-based. On the set-up: scale not given: the % may be the effect or the level left. The settings on record: in vivo, time 70-82 day. In short, it runs like this:
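Female athymic NCr-nu mice (n = 10/group) bearing subcutaneous MDA-MB-231 xenografts were treated from day 8. […] Individual body weights were monitored for 82 days after implantation.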

Chain of Cytochrome P450 3A4 (P08684 whole entry): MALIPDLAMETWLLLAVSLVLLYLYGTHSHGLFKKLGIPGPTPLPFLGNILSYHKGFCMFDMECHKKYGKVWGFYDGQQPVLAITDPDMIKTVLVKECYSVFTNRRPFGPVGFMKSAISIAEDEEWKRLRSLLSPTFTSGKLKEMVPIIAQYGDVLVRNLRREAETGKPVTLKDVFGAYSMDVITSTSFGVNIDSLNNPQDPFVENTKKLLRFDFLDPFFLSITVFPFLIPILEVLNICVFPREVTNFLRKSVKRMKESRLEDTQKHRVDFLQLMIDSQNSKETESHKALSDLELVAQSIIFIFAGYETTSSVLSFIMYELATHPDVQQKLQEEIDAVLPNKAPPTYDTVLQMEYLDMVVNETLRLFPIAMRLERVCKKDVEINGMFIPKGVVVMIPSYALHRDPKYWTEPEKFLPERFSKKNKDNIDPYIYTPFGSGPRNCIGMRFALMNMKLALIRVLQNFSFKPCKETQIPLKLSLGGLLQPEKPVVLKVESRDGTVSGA

`COc1cc2c(cc1OC)CN(CCc1ccc(-n3nnc(-c4cc(OC)c(OC)cc4NC(=O)c4cc(=O)c5ccccc5o4)n3)cc1)CC2` gave a half-life in series [1] of 14.8 h. Further, the results for the Drug metabolism result in series [2], in [3] and in series [5] were “Metabolite_Notdetected”, “Metabolite_Detected” and “Metabolite_Notdetected”, respectively. Moreover, the Activity entry in series [4] was “Non-Toxic”. Besides, the AUC(0-t) at 48 h in series [6] was found to be 1920 ng·h/mL.
Turning to `CC(=O)O[C@H]1C(=O)[C@@]2(C)[C@H]([C@H](OC(=O)c3ccccc3)[C@]3(O)C[C@H](OC(=O)[C@H](O)[C@@H](NC(=O)c4ccccc4)c4ccccc4)C(C)=C1C3(C)C)[C@]1(OC(C)=O)CO[C@@H]1C[C@@H]2O` [PACLITAXEL], the Activity entry in series [7] was “Toxic”; in series [13] it was “Toxic”; in [14] it was 5%. The Cmax in series [8] is 127 ng/mL; in series [10], 1250 ng/mL. Further, the Time was 16.3 days in series [9] and 12.7 days in [12]. In [11], the Drug uptake result was “Active”.
